What was measured:
[1] = species on record: Danio rerio; assay: Toxicity in transgenic zebrafish larvae harboring Fli-1 gene assessed as maximum tolerated dosage after 24 hrs; type: organism-based; details: in vivo
Summary of the method: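 Fertilized eggs of the fli-1:EGFP line reared in E3 embryo medium at 28 °C, with PTU added at 20 hpf to block pigmentation. Compounds were dissolved in DMSO and diluted in Danieau's 0.3X, final DMSO ≤1%. Larvae at 4 dpf, 5 per well, were exposed for 24 h to 10, 30 and 100 (highest) concentrations and checked by light microscopy at 5 dpf. MTC is the highest concentration giving no death or toxicity signs.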

[2] = species on record: Danio rerio; assay: Antiinflammatory activity in transgenic zebrafish larvae harboring Fli-1 gene assessed as LPS-stimulated leukocyte migration to injury zone of tail transected larvae at 10 uM after 20 to 22 hrs by microscopy; type: functional
Summary of the method: (§1)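 Transgenic fli-1:EGFP zebrafish were reared in E3 at 28 °C, with PTU added at 20 hpf. Compounds were dissolved in DMSO and diluted in Danieau's, with final DMSO ≤1%. Ten 4-dpf larvae per group were pretreated for 1 h, anaesthetised with tricaine and tail-transected. They were then incubated with compound plus LPS for 20–22 h, fixed in 4% PFA and stained with Leucognost. Leukocyte migration to the tail tip was scored microscopically as relative leukocyte migration. Run in triplicate.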

[3] = species on record: Danio rerio; assay: Antiinflammatory activity in transgenic zebrafish larvae harboring Fli-1 gene assessed as LPS-stimulated leukocyte migration to injury zone of tail transected larvae at 30 uM after 20 to 22 hrs by microscopy; type: functional; summary of the method: as §1
[4] = species on record: Danio rerio; assay: Antiinflammatory activity in transgenic zebrafish larvae harboring Fli-1 gene assessed as LPS-stimulated leukocyte migration to injury zone of tail transected larvae at 100 uM after 20 to 22 hrs by microscopy; type: functional; summary of the method: as §1
[5] = species on record: Danio rerio; assay: Antiinflammatory activity in transgenic zebrafish larvae harboring Fli-1 gene assessed as LPS-stimulated leukocyte migration to injury zone of tail transected larvae at 1 uM after 20 to 22 hrs by microscopy; type: functional; summary of the method: as §1
[6] = species on record: Danio rerio; assay: Antiinflammatory activity in transgenic zebrafish larvae harboring Fli-1 gene assessed as LPS-stimulated leukocyte migration to injury zone of tail transected larvae at 3 uM after 20 to 22 hrs by microscopy; type: functional; summary of the method: as §1
[7] = tested on: J774; assay: Cytotoxicity against mouse J774 cells at 1 ug/mL after 24 hrs by MTT assay; type: functional
Summary of the method: (§2)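 J774 macrophages in RPMI-1640 with 20% heat-inactivated FCS were seeded at 70,000 cells/well and allowed to attach for 24 h at 37 °C. They were exposed to compounds for 24 h (final DMSO ≤0.2%), then given MTT 0.4 mg/mL for 60 min; formazan was dissolved in DMSO and read at OD595. %Cytotoxicity was calculated against growth controls, corrected for compound-in-medium blanks. Each concentration was tested three times, in duplicate assays.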

[8] = tested on: J774; assay: Cytotoxicity against mouse J774 cells at 10 ug/mL after 24 hrs by MTT assay; type: functional; summary of the method: as §2
[9] = tested on: J774; assay: Cytotoxicity against mouse J774 cells at 100 ug/mL after 24 hrs by MTT assay; type: functional; summary of the method: as §2
[10] = tested on: Mus musculus; assay: Antiinflammatory activity against TPA-induced ear edema in Swiss mouse assessed as inhibition of increase in ear weight at 0.5 mg/ear administered topically measured after 4 hrs relative to control; type: functional
Summary of the method: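 Female Swiss mice (25–30 g, groups of six) received TPA in acetone topically on the right ear, with the left ear as control. Compound in acetone was applied at the same time. After 4 h, 6 mm punches from both ears were weighed. Oedema was taken as the weight difference between ears, and inhibition % was calculated versus the vehicle group. Mean ± SEM, Dunnett's test.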

[11] = species on record: Mus musculus; assay: Inhibition of MPO activity in TPA-induced Swiss mouse ear tissue homogenates after 3 mins relative to control; type: functional, organism-based; parameters: concentration or dose not given beside the values
Summary of the method: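 Ear tissue was homogenised at 0 °C in 80 mM phosphate buffer with 0.5% HTAB, then centrifuged at 10300g for 20 min at 4 °C. Supernatant, in triplicate, was mixed with phosphate buffer (pH 5.4) and H2O2. The reaction was started with TMB in 8% DMF, run 3 min at 37 °C and stopped with NaOAc/HOAc pH 3.0. A630 was read, and inhibition % was calculated versus the vehicle group.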

[12] = tested on: J774; assay: Cytotoxicity against mouse J774 cells at 256 uM after 24 hrs by MTT assay; type: functional; summary of the method: as §2
[13] = tested on: J774; assay: Cytotoxicity against mouse J774 cells at 128 uM after 24 hrs by MTT assay; type: functional; summary of the method: as §2
[14] = tested on: J774; assay: Cytotoxicity against mouse J774 cells at 64 uM after 24 hrs by MTT assay; type: functional; summary of the method: as §2
[15] = species on record: Danio rerio; assay: Antiinflammatory activity in transgenic zebrafish larvae harboring Fli-1 gene assessed as LPS-stimulated leukocyte migration to injury zone of tail transected larvae at 0.3 uM after 20 to 22 hrs by microscopy; type: functional; summary of the method: as §1
[16] = species on record: Danio rerio; assay: Toxicity to transgenic zebrafish larvae harboring Fli-1 gene at 100 uM after 24 hrs; details: in vivo

Compound	MTD [1]	Ratio [2]	Ratio [3]	Ratio [5]	Ratio [6]	other results
O=[N+]([O-])c1ccc2c(c1)CC([O-])=N[N+]21CCCCC1	> 100 µM	0.86	0.89			Ratio [4]: 0.81
O=c1c2cc([N+](=O)[O-])ccc2n2n1Cc1ccccc1C2	10 µM	0.29		0.56	0.54	
Cn1c2ccc([N+](=O)[O-])cc2c(=O)n1Cc1ccccc1	30 µM	0.63	0.27		0.67	Activity [7]: 11.5%; Activity [8]: 21%; Activity [9]: 57.5%; inhibition (INH) [10]: 104%; inhibition [11]: 67%
O=c1[nH]n(Cc2ccccc2F)c2ccccc12	30 µM	0.25	0.17		0.46	inhibition (INH) [10]: 32%; inhibition [11]: -3%
O=C(Cc1cc([N+](=O)[O-])ccc1F)NN1Cc2ccccc2C1	> 100 µM	0.89	0.87			Ratio [4]: 0.5
O=c1c2cc([N+](=O)[O-])ccc2n(Cc2ccccc2)n1Cc1ccccc1	10 µM	0.35		0.58	0.65	Activity [12]: 57.87%; Activity [13]: 64%; Activity [14]: 9.77%; inhibition (INH) [10]: 80%; inhibition [11]: 36%
COc1nn(Cc2ccccc2F)c2ccc([N+](=O)[O-])cc12	30 µM	0.92	0.87		0.86	
CCCn1c2ccc([N+](=O)[O-])cc2c(=O)n1Cc1ccccc1	30 µM	0.86	0.16		0.89	
Cn1c(=O)c2cc([N+](=O)[O-])ccc2n1Cc1ccccc1	30 µM	0.46	0.26		0.6	Activity [7]: 32.8%; Activity [8]: 43.9%; Activity [9]: 58.4%; inhibition (INH) [10]: 97%; inhibition [11]: 56%
O=c1[nH]n(Cc2ccccn2)c2ccc([N+](=O)[O-])cc12	> 100 µM	0.83	0.74			Ratio [4]: 0.59
O=C(NN1Cc2ccccc2C1)c1cc([N+](=O)[O-])ccc1Cl	> 100 µM	0.93	0.93			Ratio [4]: 0.7
O=C(NCc1cc([N+](=O)[O-])ccc1N1CCc2ccccc2C1)NCc1cc([N+](=O)[O-])ccc1N1CCc2ccccc2C1	10 µM	0.81		0.85	0.82	
CCOCc1ccccc1CCN1CC(=O)Nc2cc([N+](=O)[O-])ccc21	10 µM	0.48		0.59	0.62	
COc1nn(Cc2ccccc2-c2ccccc2Cn2nc(OC)c3cc([N+](=O)[O-])ccc32)c2ccc([N+](=O)[O-])cc12	10 µM	0.69		0.84	0.87	
COc1ccc2c(c1)c(CC(=O)O)c(C)n2C(=O)c1ccc(Cl)cc1 [INDOMETHACIN]	> 100 µM	0.48	0.38	0.54	0.5	Ratio [15]: 0.57; Ratio [4]: 0.28; inhibition (INH) [10]: 97%; inhibition [11]: 61%
COc1ccc(Cn2[nH]c(=O)c3cc([N+](=O)[O-])ccc32)cc1	10 µM	0.8		0.87	0.87	
O=C1Nc2cc([N+](=O)[O-])ccc2N2Cc3ccccc3CC12 (stereo not given)	10 µM	0.77		0.75	0.71	

Compound	MTD [1]	Ratio [2]	Ratio [3]	Ratio [5]	Ratio [6]	other results
CN(C)CCCOc1nn(Cc2ccccc2F)c2ccc([N+](=O)[O-])cc12	30 µM	0.89	0.97		0.74	
O=C1C2=Cc3ccccc3CCN2c2ccccc21	3 µM			0.4	0.24	Ratio [15]: 0.64; Activity [7]: 3.4%; Activity [8]: 9.4%; Activity [9]: 73.1%; inhibition (INH) [10]: 73%; inhibition [11]: 56%; Activity [16]: Toxic
O=c1c2cc([N+](=O)[O-])ccc2[nH]n1Cc1ccccn1	> 100 µM	0.94	0.62			Ratio [4]: 0.66
O=c1[nH]n(Cc2cccc(Cn3[nH]c(=O)c4cc([N+](=O)[O-])ccc43)c2)c2ccc([N+](=O)[O-])cc12	10 µM	0.64		0.87	0.8	
O=c1[nH]n(Cc2ccccc2F)c2ccc([N+](=O)[O-])cc12	10 µM	0.3		0.91	0.84	
O=c1c2cccnc2n2n1Cc1ccccc1C2	30 µM	0.8	0.52		0.89	
O=c1[nH]n(Cc2ccccc2O)c2ccc([N+](=O)[O-])cc12	> 100 µM	0.86	0.61			Ratio [4]: 0.27
O=c1[nH]n(Cc2ccccc2OCc2ccccc2)c2ccc([N+](=O)[O-])cc12	10 µM	0.84		0.94	0.76	
O=[N+]([O-])c1ccc2[nH]nc(OCc3ccccc3Cl)c2c1	10 µM	0.41		0.62	0.65	Activity [7]: 4.4%; Activity [8]: 9.4%; Activity [9]: 96.4%; inhibition (INH) [10]: 91%; inhibition [11]: 63%
O=c1[nH]n(Cc2ccccc2)c2ccc([N+](=O)[O-])cc12	10 µM	0.46		0.88	0.67	
O=c1[nH]n(Cc2ccccc2CCl)c2ccc([N+](=O)[O-])cc12	10 µM	0.33		0.83	0.78	
O=c1c2cc([N+](=O)[O-])ccc2[nH]n1Cc1ccccc1	> 100 µM	0.81	0.65			Ratio [4]: 0.39
O=c1[nH]n(Cc2ccccc2Cl)c2ccc([N+](=O)[O-])cc12	30 µM	0.22	0.26		0.78	
CCCCCn1c2ccc([N+](=O)[O-])cc2c(=O)n1Cc1ccccc1	10 µM	0.27		0.68	0.67	Activity [12]: 80.99%; Activity [13]: 71.75%; Activity [14]: 54.14%; inhibition (INH) [10]: 92%; inhibition [11]: 46%
O=c1[nH]n(Cc2ccccc2-c2ccccc2Cn2[nH]c(=O)c3cc([N+](=O)[O-])ccc32)c2ccc([N+](=O)[O-])cc12	10 µM	0.85		0.72	0.92	
O=[N+]([O-])c1ccc2c(c1)c(OCc1ccccc1)nn2Cc1ccccc1	10 µM	0.73		0.94	0.75	

Source: ChEMBL document CHEMBL2010648, “Discovery of novel anti-inflammatory drug-like compounds by aligning in silico and in vivo screening: the nitroindazolinone chemotype” (Eur J Med Chem, 2011)
